Laboratory results published in PubChem BioAssay AID2805 (Sanford-Burnham Center for Chemical Genomics, 2010).
In all, about 330,000 compounds went through this assay and about 780 (0.24%) were called active. What follows is part of a selection rich in actives, with near analogues and random picks from the rest. Unmarked numbers belong to inactive results.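 Rule for the calls: active = activation factor of at least 2 at 20 µM; inactive = the rest.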

test system: intestinal alkaline phosphatase [Mus musculus]; assay: mouse intestinal phosphatase enzyme activation – biochemical, luminescence, uHTS, primary screen (AID 2805); conditions: muIAP, CDP-Star luminescence, 30 min; at 10 µM; active compounds read high; 1 = vehicle-only enzyme signal, 0 = enzyme-free wells
Method in brief: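 Assay system: mouse IAP enzyme; Reagent: CDP-Star chemiluminescent phosphatase substrate; Compound: DMSO-dissolved test compounds; Incubation: 30 min, room temperature; Technique: luminescence from enzymatic CDP-Star hydrolysis; Controls: DMSO-only wells and no-enzyme negative control.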

Row | Compound | activation factor
1 | Cc1cc(Cl)nc(NC(=O)Nc2cccc(Cl)c2)n1 | 0.931
2 | O=C(OCC1O[C@@H](OC(=O)c2cc(O)c(O)c(O)c2)[C@@H](OC(=O)c2cc(O)c(O)c(O)c2)[C@@H](OC(=O)c2cc(O)c(O)c(O)c2)[C@@H]1OC(=O)c1cc(O)c(O)c(O)c1)c1cc(O)c(O)c(O)c1 (stereo partly drawn) | 0.831
3 | CCc1ccc(NC(=O)NC(C)c2ccc3c(c2)OCO3)cc1 (stereo not drawn) | 2.38 (active)
4 | COc1cc(CN2CCC(n3nccc3NC(=O)CCCc3ccccc3)CC2)ccc1O | 1.47
5 | Cc1cc(Nc2ccc(Br)cc2F)n2ncnc2n1 | 0.862
6 | OCCCN1c2ccccc2Nc2nnc(-c3ccccc3)cc21 | 2.5 (active)
7 | S=C(NCC1COc2ccccc2O1)Nc1ccc(Br)cc1 (stereo not drawn) | 3.2 (active)
8 | O=C(NCC1CCN(Cc2ccccc2Cl)CC1)Nc1cccc(Cl)c1 | 3.53 (active)
9 | COC(=O)CNC(=O)c1ccc2c(c1)S(=O)(=O)c1ccccc1C2=O | 1.01
10 | COc1ccc(-n2nc(C(=O)NCC(=O)N3CCN(c4ccccc4OC)CC3)c3ccccc3c2=O)c(OC)c1 | 1.03
11 | COc1ccc(NC(=O)c2cc(-c3ccc(C)o3)nc3ccccc23)cc1 | 0.934
12 | O=C(NCc1ccccn1)Nc1ccc(Cl)cc1 | 1.1
13 | CC(=O)N1CCN(CC(=O)Nc2ccc(C)c(F)c2)CC1 | 1.06
14 | Nc1nnc(SCC(=O)NC2CCCc3ccccc32)s1 (stereo not drawn) | 1
15 | COc1ccc(NC(=O)N(C)C[C@H]2Oc3ccc(NC(=O)C4CC4)cc3C(=O)N([C@H](C)CO)C[C@@H]2C)cc1 | 1.05
16 | O=C(O)c1cc(S(=O)(=O)Nc2ccc3cn[nH]c3c2)ccc1Br | 0.965
17 | COc1ccc(CN2C3CCCC2CC(NC(=O)c2cccc(F)c2)C3)cc1 (stereo not drawn) | 1.11
18 | Cc1cc(C)c(S(=O)(=O)c2ccccc2)c(OC(=O)c2c(F)cccc2Cl)n1 | 0.919
19 | O=C(NC1CCCC1)C1CCN(C(=O)Nc2cccc(Cl)c2)CC1 | 1.03
20 | COc1ccc(-c2nn(-c3ccccc3)cc2C(=O)Nc2nccs2)cc1OC | 1
21 | CCc1nn(CCCC(=O)NC(C)c2ccccc2)c(=O)c2cc3occc3n12 (stereo not drawn) | 0.908
22 | O=C1CCC([N+](=O)[O-])C(c2ccccc2Br)N1 (stereo not drawn) | 1.03

Row | Compound | activation factor
23 | CCN(C(=O)Cc1nc(N)n[nH]1)C1(C(=O)Nc2ccccc2)CCCCC1 | 1
24 | CC1CCCN(C(C(=O)Nc2ccc(C(C)C)cc2)c2ccc3c(c2)OCO3)C1 (stereo not drawn) | 2.25 (active)
25 | CN(Cc1ccc(F)cc1)C(=O)COc1ccc2ccccc2c1 | 1
26 | O=S(=O)(NCCCc1ccccc1)c1ccc(Br)cc1 | 1.03
27 | O=CN1CCN(C(=O)c2ccc3c(c2)OCO3)CC1 | 1.06
28 | Cc1ccc(NC(=O)Nc2cc(-c3ccccc3)nn2C)cc1Cl | 1.48
29 | C#CCOCCOCCOCCNc1nc(N2CCN(C(=O)CCCCCCCCCCNC(=O)Cn3cc(CCCCCN)nn3)CC2)nc(N2CCN(C(=O)CCCCCCCCCCNC(=O)[C@H](CO)n3cc(CCCSC)nn3)CC2)n1 | 2.45 (active)
30 | O=C(Nc1cnn(Cc2ccc(Cl)cc2)c1)C1CCCC1 | 0.956
31 | N#CCCCn1c(O)c(N=NC(=O)C(O)c2ccccc2)c2ccccc21 (stereo not drawn) | 0.987
32 | CC(=O)N(CC(O)CO)c1c(I)c(C(=O)NCC(O)CO)c(I)c(C(=O)NCC(O)CO)c1I (stereo not drawn) | 1.05
33 | Cc1ccccc1N1CCN(CCCN2C(=O)C3CCCCN3C2=O)CC1 (stereo not drawn) | 1.05
34 | CCC(=O)N1c2ccccc2NC2=C(C(=O)CCC2)C1c1ccco1 (stereo not drawn) | 1.01
35 | C=CCOc1cccc(C2NC(=O)c3ccccc3O2)c1 (stereo not drawn) | 1.01
36 | COc1cc(NC(=O)C2=CC(c3ccc(C)cc3)=NS(=O)(=O)N2C)cc(OC)c1OC | 0.84
37 | COC(=O)c1ccc(NC(=O)Nc2ccc(C)cc2)cc1 | 2.13 (active)
38 | CCc1ccccc1N1CN(Cc2ccco2)CNC1=S | 0.992
39 | CCCSc1ccc([C@H]2N[C@@](Cc3ccccc3)(C(=O)OC)[C@H]3C(=O)N(C)C(=O)[C@@H]23)cc1 | 1.04
40 | C[C@H](CO)N1C[C@H](C)[C@@H](CN(C)C(=O)Nc2ccc3c(c2)OCO3)Oc2c(cccc2N(C)C)C1=O | 0.974
41 | O=C(NCC1COc2ccccc2O1)C1(c2ccccc2)CCCC1 (stereo not drawn) | 1
42 | S=C(NCCCc1ccccc1)Nc1ccc(Br)cc1 | 2.09 (active)
43 | S=C(NCc1ccc(Cl)cc1)NC12CC3CC(CC(C3)C1)C2 | 3.89 (active)
44 | O=C(Nc1cccc(F)c1)NC1CCCc2ccccc21 (stereo not drawn) | 0.963

Row | Compound | activation factor
45 | O=C(c1ccc(O)cc1)c1ccc(C(=O)O)c(C(=O)O)c1 | 1.01
46 | CC(CNC(=O)c1ccc(N)cc1)NC(=O)c1ccc(N)cc1 (stereo not drawn) | 1.09
47 | COc1ccccc1-c1nn(Cc2ccccc2)cc1C(=O)N1CCN(c2ncccn2)CC1 | 0.95
48 | CCOC(=O)c1cc(C)sc1NC(=O)C1CCC1 | 1.01
49 | O=C(NCc1ccc2c(c1)OCO2)C12CC3CC(CC(C3)C1)C2 | 0.999
50 | COC(=O)c1scc(S(=O)(=O)C(C)(C)C)c1-n1cccc1 | 0.97
51 | Cc1c(Cl)cccc1NC(=O)NCCCN1CCCC1=O | 1.01
52 | COC(=O)c1ccc(NC(=O)C(C)N2C(=O)c3ccccc3C2=O)cc1 (stereo not drawn) | 0.997
53 | COc1cccc(NC(=O)C2c3cc(OC)c(OC)cc3C(=O)N(C)C2c2cccnc2)c1 (stereo not drawn) | 0.967
54 | S=C(NCCc1ccccc1)NCc1ccccc1Cl | 2.23 (active)
55 | Cc1cccc(CN2CCC(CNC(=O)Nc3ccc(F)c(Cl)c3)CC2)c1 | 3.26 (active)
56 | CC(C)c1cc(C(N)=O)c(NC(=O)c2cccc(COc3ccc(Br)cc3)c2)s1 | 0.925
57 | COc1c(O)cccc1-c1nnn(CCC(=O)OCC(=O)c2ccccc2)n1 | 0.984
58 | Cc1cccc(NC(=S)NC23CN4CN(CN(C4)C2)C3)c1 | 0.962
59 | Cc1cc(C)cc(NC(=S)NCCc2c[nH]c3ccccc23)c1 | 1.3
60 | COc1ccc(OC)c(NC(=O)c2ccc3c(c2)CCN3S(C)(=O)=O)c1 | 0.846
61 | O=C(CCc1ccc(S(=O)(=O)NC2CCCCC2)cc1)NCc1ccccc1 | 1.18
62 | CN(C)C(=O)N1CCNCC1 | 0.933
63 | c1ccc(-c2cc3c(NCC4COc5ccccc5O4)ncnc3s2)cc1 (stereo not drawn) | 2.05 (active)
64 | CCN(CC(=O)Nc1ccccc1C(=O)NC1CC1)Cc1cccs1 | 0.951
65 | S=C(NCc1ccco1)NCc1ccccc1Cl | 1.01
66 | COc1cc(NC(=S)NCCSc2ccc(C)cc2)cc(OC)c1 | 2.86 (active)

Row | Compound | activation factor
67 | CCOc1ccccc1C(=O)NC1CC2CCCC(C1)N2Cc1ccccc1 (stereo not drawn) | 0.947
68 | C#CCOCCOCCOCCNc1nc(N2CCN(C(=O)CCCCCCCCCCNC(=O)[C@H](CCCCN)n3cc(C)nn3)CC2)nc(N2CCN(C(=O)CCCCCCCCCCNC(=O)[C@H](CO)n3cc(CCCSC)nn3)CC2)n1 | 1.29
69 | Cc1cc(C(F)(F)F)nn1CC(=O)N1CCCC1 | 1.12
70 | CSCC(=O)N1CCCC(C(=O)c2cc(F)ccc2F)C1 (stereo not drawn) | 0.984
71 | COc1ccc(CCNC(=O)C2CCCN(Cc3nc(-c4cccc(Cl)c4)oc3C)C2)cc1OC (stereo not drawn) | 0.883
72 | O=C(Nc1ccccc1)Nc1nnc(COc2ccccc2F)s1 | 0.892
73 | O=C(CCn1ccc([N+](=O)[O-])n1)Nc1nccs1 | 1.04
74 | C[N+]1(CC(O)COc2ccccc2)CCN(C(=O)c2ccc([N+](=O)[O-])cc2)CC1 (stereo not drawn) | 0.943
75 | COCCn1c(C)cc(C(=O)CN2c3cccc4cccc(c34)S2(=O)=O)c1C | 1.06
76 | O=C1CCC(C(=O)N2CCC(O)(c3ccccc3)CC2)CN1CCc1ccccc1 (stereo not drawn) | 0.942
77 | Cc1noc(C)c1S(=O)(=O)N(CC(=O)Nc1ccc2c(c1)OCCO2)c1ccc(C(C)C)cc1 | 2.03 (active)
78 | CCOC(=O)c1sc(NC(=O)CSc2nc(O)c(Cc3ccccc3)c(=O)[nH]2)nc1C | 0.914
79 | Cc1ccc(C)c(CN2CCC(CNC(=O)Nc3ccc(C)c(F)c3)CC2)c1 | 4.63 (active)
80 | CC(=O)Nc1cccc(C(=O)OCN2C(=O)c3ccccc3C2=O)c1 | 0.892
81 | C#CCOCCOCCOCCNc1nc(N2CCN(C(=O)[C@H](C(C)C)n3cc(CCO)nn3)CC2)nc(N2CCN(C(=O)[C@H]([C@@H](C)CC)n3cc(CCCN=C(N)N)nn3)CC2)n1 | 1
82 | CCN(C[C@H]1N[C@@](CC)(C(=O)OC)[C@H]2C(=O)N(Cc3ccccc3)C(=O)[C@@H]12)S(=O)(=O)c1ccc(C(F)(F)F)cc1 | 1.06
83 | S=C(NCc1cccs1)Nc1ccc(Cl)cc1 | 1.5
84 | CCn1cc(CN2CCC(C(=O)Nc3cccc(-c4cccc(Cl)c4)c3)CC2)c(C)n1 | 3.39 (active)
85 | CC(C)(C)NS(=O)(=O)c1ccc(NC(=O)NC2CCCCC2)cc1 | 1.7
86 | CCn1cc(CN2CCC(C(=O)Nc3cccc(-c4cccc(Cl)c4)c3)CC2)cn1 | 5.15 (active)
87 | O=c1[nH]c(CN2CCOCC2)nc2scc(-c3ccccc3)c12 | 1.04
88 | CN1CCN(C(CNS(=O)(=O)c2cccs2)c2cccnc2)CC1 (stereo not drawn) | 0.991
